Test results published in ChEMBL document CHEMBL1132645, “Novel arylpyrazino[2,3-c][1,2,6]thiadiazine 2,2-dioxides as inhibitors of platelet aggregation. 1. Synthesis and pharmacological evaluation” (1999).

Tests used:
Format in all cases: functional
Oryctolagus cuniculus [1] = species: Oryctolagus cuniculus; test: Compound was screened for its platelet aggregation induced by adenosine diphosphate in vitro in rabbit; parameters: concentration or dose not given beside the values
Method in brief: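 Rabbit citrated PRP (male New Zealand white, 2.5–3.5 kg, cardiac puncture), adjusted to 5 × 10⁵ platelets/μL with PPP. Compound in DMSO preincubated 10 min at 37 °C, then ADP 1–2 μM added. Born aggregometry read at 5 min. Single fixed concentration; result is percent inhibition of maximal amplitude against paired vehicle controls.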

Oryctolagus cuniculus [2] = species: Oryctolagus cuniculus; test: Compound was screened for its platelet aggregation induced by arachidonic acid in vitro in rabbit
Method in brief: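 Rabbit citrated PRP, 5 × 10⁵ platelets/μL, compound preincubated in DMSO 10 min at 37 °C, then arachidonic acid 1 mM. Born aggregometry at 5 min, triplicate for each concentration. Value is EC100, the lowest concentration giving complete inhibition, read from concentration–response data.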

Rattus norvegicus [3] = test: In vivo inhibitory activity after 120 min of 100 mg/kg oral administration induced by I-BOP in rats; conditions: 2 h
Method in brief: (§1)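 Male Wistar rats, 200–250 g, fasted overnight, were dosed by oral gavage with compound suspended in 0.25% carboxymethylcellulose in 10% Tween 80 (10 mL/kg). Blood was drawn by cardiac puncture under ether at 30 or 120 min and anticoagulated with heparin 1 U/mL final. PRP was diluted to (4–5) × 10⁵ cells/μL. Agonists: AA 0.4 mM, collagen 1–2 μg/mL, I-BOP 225–250 nM. Percent inhibition read at 5 min; 3–5 determinations, mean ± SEM.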

Rattus norvegicus [4] = test: In vivo inhibitory activity after 30 min of 100 mg/kg oral administration induced by arachidonic acid in rats; conditions: 0.5 h; method in brief: as §1
Rattus norvegicus [5] = test: In vivo inhibitory activity after 30 min of 100 mg/kg oral administration induced by collagen in rats; conditions: 0.5 h; method in brief: as §1
Rattus norvegicus [6] = test: In vivo inhibitory activity after 120 min of 100 mg/kg oral administration induced by arachidonic acid in rats; conditions: 2 h; method in brief: as §1
Rattus norvegicus [7] = test: In vivo inhibitory activity after 120 min of 100 mg/kg oral administration induced by collagen in rats; conditions: 2 h; method in brief: as §1
Rattus norvegicus [8] = test: In vivo inhibitory activity after 30 min of 100 mg/kg oral administration induced by I-BOP in rats; conditions: 0.5 h; method in brief: as §1
Rattus norvegicus [9] = test: In vivo inhibitory activity after 120 min of 25 mg/kg oral administration induced by collagen in rats; conditions: 2 h
Rattus norvegicus [10] = test: In vivo inhibitory activity after 120 min of 25 mg/kg oral administration induced by I-BOP in rats; conditions: 2 h
Rattus norvegicus [11] = test: In vivo inhibitory activity after 120 min of 25 mg/kg oral administration induced by arachidonic acid in rats; conditions: 2 h
Homo sapiens = species: Homo sapiens; test: Compound was screened for its platelet aggregation induced by collagen in vitro in human platelets at conc 1 mM
Method in brief: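 Human citrated PRP (blood from consenting volunteers, 3.8% trisodium citrate 9:1; PRP 250g 10 min, PPP 2000g 20 min, room temperature), adjusted to 3 × 10⁵ platelets/μL with PPP. Compounds in DMSO preincubated 10 min at 37 °C. Agonists: AA 1 mM, collagen 1–2 μg/mL, U46619 1.4 μM, I-BOP 225–250 nM. Born turbidimetric aggregometry read 5 min after agonist; inhibition of maximal amplitude versus paired vehicle; 3–4 determinations, mean ± SEM.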

Compound	Inhibitory response (Oryctolagus cuniculus [1]) [%]	EC100 (Oryctolagus cuniculus [2]) [mg/mL]	further results
NC(=O)CN1c2nc(-c3ccccc3)c(-c3ccccc3)nc2C(N)=NS1(=O)=O	47	0.003	
CN1c2nc(-c3ccccn3)c(-c3ccccn3)nc2C(N)=NS1(=O)=O	43	0.003	
CN1c2ncc(-c3ccccc3)nc2C(N)=NS1(=O)=O	43	0.0003	
CN1c2nc(-c3ccco3)c(-c3ccco3)nc2C(N)=NS1(=O)=O	63	0.001	
CCN1c2nc(C)c(-c3ccccc3)nc2C(N)=NS1(=O)=O	47	0.001	inhibition in vivo at 100 mg/kg (Rattus norvegicus [3]): 50.3%; inhibition in vivo at 100 mg/kg (Rattus norvegicus [4]): 20%; inhibition in vivo at 100 mg/kg (Rattus norvegicus [5]): 93.5%; inhibition in vivo at 100 mg/kg (Rattus norvegicus [6]): 48.8%; inhibition in vivo at 100 mg/kg (Rattus norvegicus [7]): 47.2%; inhibition in vivo at 100 mg/kg (Rattus norvegicus [8]): 59.6%
O=C(O)CCn1c2c(c3ccccc31)CC(NS(=O)(=O)c1ccc(F)cc1)CC2 (stereo not given)			inhibition in vivo at 25 mg/kg (Rattus norvegicus [9]): 95.3%; inhibition in vivo at 25 mg/kg (Rattus norvegicus [10]): 72.5%; inhibition in vivo at 25 mg/kg (Rattus norvegicus [11]): 74.2%
CCOC(=O)CN1c2nc(-c3ccccc3)c(-c3ccccc3)nc2C(N)=NS1(=O)=O	30	0.0001	
CCN1c2nc(-c3ccccc3)c(Cl)nc2C(N)=NS1(=O)=O	23	0.01	
CC(C)(C)OC(=O)CN1c2nc(-c3ccccc3)c(-c3ccccc3)nc2C(N)=NS1(=O)=O	32	0.001	
CCN1c2nc(-c3ccccc3)c(-c3ccccc3)nc2C(N)=NS1(=O)=O	46	0.0003	inhibition in vivo at 100 mg/kg (Rattus norvegicus [3]): 30%; inhibition in vivo at 100 mg/kg (Rattus norvegicus [4]): 6.5%; inhibition in vivo at 100 mg/kg (Rattus norvegicus [5]): 82.6%; inhibition in vivo at 100 mg/kg (Rattus norvegicus [6]): 1%; inhibition in vivo at 100 mg/kg (Rattus norvegicus [7]): 26.3%; inhibition in vivo at 100 mg/kg (Rattus norvegicus [8]): 100%
NC1=NS(=O)(=O)N(Cc2ccccc2)c2nc(-c3ccccc3)c(-c3ccccc3)nc21	30	0.003	
CCOC(=O)CN1c2nc(-c3ccccc3)c(Br)nc2C(N)=NS1(=O)=O	36	0.01	
CCN1c2nc(-c3cccs3)c(-c3cccs3)nc2C(N)=NS1(=O)=O	43	0.003	
CCN1c2nc(-c3ccccc3)c(C)nc2C(N)=NS1(=O)=O	59	0.001	
Nc1ncnc2c1ncn2[C@@H]1O[C@H](CO)[C@@H](O)[C@H]1O [ADENOSINE]	64		
CC(=O)Oc1ccccc1C(=O)O [ASPIRIN]		0.0025	inhibition in vivo at 100 mg/kg (Rattus norvegicus [3]): 0.9%; inhibition in vivo at 100 mg/kg (Rattus norvegicus [6]): 93.8%; inhibition in vivo at 100 mg/kg (Rattus norvegicus [7]): 84.6%; inhibition at 1000 µM (Homo sapiens): 94%
Clc1ccccc1CN1CCc2sccc2C1 [TICLOPIDINE]			inhibition in vivo at 100 mg/kg (Rattus norvegicus [3]): 57.1%; inhibition in vivo at 100 mg/kg (Rattus norvegicus [6]): 0.9%; inhibition in vivo at 100 mg/kg (Rattus norvegicus [7]): 98.7%
